Drawing on ChEMBL document CHEMBL1131459, “2-Substituted (2SR)-2-amino-2-((1SR,2SR)-2-carboxycycloprop-1-yl)glycines as potent and selective antagonists of group II metabotropic glutamate receptors. 1. Effects of alkyl, arylalkyl, and diarylalkyl substitution” (J Med Chem, 1998), this text covers IC50 for 38 compounds.

Assay [1] in a line: Inhibitory activity for Group II Metabotropic glutamate receptor in rat forebrain membranes by using [3H]glutamate radioligand. The class given is cell membranes, Membrane. An outline of the steps:
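Displacement of [³H]glutamic acid binding in rat forebrain membranes, an assay described as selective for group II mGluRs. Each compound was tested as a mixture of four isomers (two racemic diastereomers). Some values are the average of two determinations and some of three.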

Assay [2] deals with T1, Metabotropic glutamate receptor 2 (Homo sapiens, UniProt Q14416). As to the kind of experiment: Ability to block 1S,3R-ACPD-induced inhibition of forskolin stimulated cyclic-AMP in non-neuronal cell line expressing human Metabotropic glutamate receptor 2. Type of assay: functional.
T1 sequence (Q14416 whole entry): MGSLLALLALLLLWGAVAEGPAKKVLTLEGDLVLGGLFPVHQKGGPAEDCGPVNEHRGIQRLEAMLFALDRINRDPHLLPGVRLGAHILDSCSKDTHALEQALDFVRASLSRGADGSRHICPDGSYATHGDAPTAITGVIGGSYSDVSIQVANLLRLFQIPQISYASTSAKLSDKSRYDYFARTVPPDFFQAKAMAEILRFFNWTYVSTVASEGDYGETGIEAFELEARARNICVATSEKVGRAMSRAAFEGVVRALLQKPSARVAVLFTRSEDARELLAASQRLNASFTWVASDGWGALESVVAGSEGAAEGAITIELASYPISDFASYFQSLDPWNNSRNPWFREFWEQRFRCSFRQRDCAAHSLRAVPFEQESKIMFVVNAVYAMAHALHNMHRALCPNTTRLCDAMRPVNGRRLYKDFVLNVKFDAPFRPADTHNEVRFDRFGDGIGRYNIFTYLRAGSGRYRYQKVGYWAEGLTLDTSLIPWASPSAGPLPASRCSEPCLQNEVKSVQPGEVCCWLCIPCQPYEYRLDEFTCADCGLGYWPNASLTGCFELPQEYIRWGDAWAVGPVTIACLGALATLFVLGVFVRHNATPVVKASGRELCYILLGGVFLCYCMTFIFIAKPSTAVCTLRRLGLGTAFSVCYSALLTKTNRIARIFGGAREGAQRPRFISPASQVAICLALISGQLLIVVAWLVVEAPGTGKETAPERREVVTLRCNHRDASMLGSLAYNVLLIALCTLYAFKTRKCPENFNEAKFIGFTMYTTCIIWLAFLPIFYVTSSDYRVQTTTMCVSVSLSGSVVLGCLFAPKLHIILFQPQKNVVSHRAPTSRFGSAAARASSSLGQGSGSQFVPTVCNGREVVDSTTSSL
Assay [3] has as its target T2, Metabotropic glutamate receptor 3 (Homo sapiens, UniProt Q14832). The assay can be described thus: Ability to block 1S,3R-ACPD-induced inhibition of forskolin stimulated cyclic-AMP in non-neuronal cell line expressing human Metabotropic glutamate receptor 3. The class given is functional.
The target of assay [4] is T1, Metabotropic glutamate receptor 2. The assay can be described thus: Compound was tested its ability to block 1S,3R-ACPD-induced inhibition of forskolin stimulated cyclic-AMP in non-neuronal cell line expressing human Metabotropic glutamate receptor 2; Agonist. The class given is functional.
Assay [5] has as its target T2, Metabotropic glutamate receptor 3. The assay can be described thus: Compound was tested its ability to block 1S,3R-ACPD-induced inhibition of forskolin stimulated cyclic-AMP in non-neuronal cell line expressing human Metabotropic glutamate receptor 3; Agonist. Type of assay: functional.

One may read the IC50 as the concentration needed to halve the response being measured. Low readings indicate greater potency, high ones weaker potency.

T2 sequence (Q14832 whole entry): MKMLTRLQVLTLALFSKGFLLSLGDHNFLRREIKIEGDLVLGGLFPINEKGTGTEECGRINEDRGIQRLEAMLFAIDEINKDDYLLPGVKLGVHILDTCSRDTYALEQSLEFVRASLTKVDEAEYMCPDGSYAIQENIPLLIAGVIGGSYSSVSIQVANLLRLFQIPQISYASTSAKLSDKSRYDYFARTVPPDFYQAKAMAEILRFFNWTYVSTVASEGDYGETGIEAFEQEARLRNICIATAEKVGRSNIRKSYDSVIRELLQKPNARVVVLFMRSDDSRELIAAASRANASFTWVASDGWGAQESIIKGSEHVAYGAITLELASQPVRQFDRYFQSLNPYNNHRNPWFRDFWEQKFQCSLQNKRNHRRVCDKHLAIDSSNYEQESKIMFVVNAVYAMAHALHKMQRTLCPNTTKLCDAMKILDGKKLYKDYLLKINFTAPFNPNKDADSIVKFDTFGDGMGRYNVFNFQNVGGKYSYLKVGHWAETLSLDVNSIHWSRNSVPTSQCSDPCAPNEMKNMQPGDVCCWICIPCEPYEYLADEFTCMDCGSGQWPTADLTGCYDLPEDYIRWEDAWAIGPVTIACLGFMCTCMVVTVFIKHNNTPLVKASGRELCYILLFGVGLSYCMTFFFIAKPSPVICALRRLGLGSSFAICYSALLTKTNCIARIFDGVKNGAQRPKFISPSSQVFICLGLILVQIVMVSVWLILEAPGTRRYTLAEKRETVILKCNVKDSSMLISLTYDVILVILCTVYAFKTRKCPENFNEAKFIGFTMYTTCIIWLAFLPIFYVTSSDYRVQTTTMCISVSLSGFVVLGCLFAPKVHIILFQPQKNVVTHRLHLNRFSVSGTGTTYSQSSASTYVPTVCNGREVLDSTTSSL

For `N[C@](C(=O)O)(C1Cc2ccccc2C1)C1C[C@@H]1C(=O)O` (some centres not stated), in assay [1], the IC50 is over 10 µM.
With `N[C@@](CC(Cc1ccccc1)Cc1ccccc1)(C(=O)O)C1C[C@@H]1C(=O)O` (some centres not stated), the IC50 in assay [1] was over 10 µM.
Take `N[C@@](CCC1CCCCC1)(C(=O)O)C1C[C@@H]1C(=O)O` (some centres not stated): the IC50 in assay [1] came to 0.38 µM.
On to `CCCC[C@](N)(C(=O)O)C1C[C@@H]1C(=O)O` (some centres not stated), for which the IC50 in assay [1] stood at 1.4 µM.
Take `N[C@@](CC1CCOc2ccccc21)(C(=O)O)C1C[C@@H]1C(=O)O` (some centres not stated): in assay [1], the IC50 amounted to 0.63 µM.
With `NC(CCC12CC3CC(CC(C3)C1)C2)(C(=O)O)[C@H]1C[C@@H]1C(=O)O` (some centres not stated), the IC50 in assay [1] was 0.2 µM; in assay [2], 0.24 µM; in assay [3] it was 0.76 µM.
`CC(C)[C@](N)(C(=O)O)C1C[C@@H]1C(=O)O` (some centres not stated) returned an IC50 in assay [1] of over 10 µM.
`N[C@@H](C(=O)O)C1C[C@@H]1C(=O)O` (some centres not stated): the IC50 in assay [1] is 0.47 µM; in assay [4], “Agonist”; in assay [5], “Agonist”.
Compound `N[C@@](CC1CCCc2ccccc21)(C(=O)O)C1C[C@@H]1C(=O)O` (some centres not stated) displayed an IC50 in assay [1] of 0.23 µM. This lies in the sub-micromolar range.
As for `NC(CCCCc1ccccc1)(C(=O)O)[C@H]1C[C@@H]1C(=O)O` (some centres not stated), the values for the IC50 in assay [1], in assay [2] and in assay [3] were 2.3 µM, 0.45 µM and 2.8 µM, respectively.
`N[C@@](COc1ccccc1)(C(=O)O)C1C[C@@H]1C(=O)O` (some centres not stated) came in with an IC50 in assay [1] of 11.2 µM.
With `N[C@@](CCC1CCNCC1)(C(=O)O)C1C[C@@H]1C(=O)O` (some centres not stated), the IC50 in assay [1] was over 10 µM.
Consider `Cn1cc(CCC(N)(C(=O)O)[C@H]2C[C@@H]2C(=O)O)c2ccccc21` (some centres not stated), for which the results for the 50% inhibitory concentration (IC50) in assay [1], in assay [2] and in assay [3] were 0.28 µM, 1.4 µM and 1.2 µM, respectively.
For `NC(CCc1ccsc1)(C(=O)O)[C@H]1C[C@@H]1C(=O)O` (some centres not stated) the same measures were 0.21 µM, 1 µM and 0.57 µM.
As to `N[C@@](CC(c1ccccc1)c1ccccc1)(C(=O)O)[C@H]1C[C@@H]1C(=O)O`, the IC50 came to 0.24 µM in assay [1], 4.36 µM in assay [2] and 0.28 µM in assay [3].
Compound `C[C@](N)(C(=O)O)C1C[C@@H]1C(=O)O` (some centres not stated) displayed an IC50 in assay [1] of 6.2 µM.
Compound `N[C@@](CC1c2ccccc2Sc2ccccc21)(C(=O)O)C1C[C@@H]1C(=O)O` (some centres not stated) gave an IC50 in assay [1] of 0.019 µM.
As for `CCCCCCCC[C@](N)(C(=O)O)C1C[C@@H]1C(=O)O` (some centres not stated), the concentration for half-maximal inhibition (IC50) in assay [1] was 1.7 µM.
In the case of `N[C@@](CCC(c1ccccc1)c1ccccc1)(C(=O)O)C1C[C@@H]1C(=O)O` (some centres not stated), the IC50 was 7.1 µM in assay [1], over 10 µM in assay [2] and over 10 µM in assay [3].
For the compound `NC(CCc1cccc2ccccc12)(C(=O)O)[C@H]1C[C@@H]1C(=O)O` (some centres not stated), the IC50 in assay [2] stood at 0.24 µM; in assay [3] it was 0.47 µM.
Compound `CCC[C@](N)(C(=O)O)C1C[C@@H]1C(=O)O` (some centres not stated) gave an IC50 in assay [1] of 2.1 µM.
As to `CCCCC[C@](N)(C(=O)O)C1C[C@@H]1C(=O)O` (some centres not stated), the IC50 in assay [1] was 1.8 µM.
`N[C@@](CCc1cccs1)(C(=O)O)C1C[C@@H]1C(=O)O` (some centres not stated) showed an IC50 in assay [1] of 0.58 µM.
For `N[C@@](CCCC(c1ccccc1)c1ccccc1)(C(=O)O)C1C[C@@H]1C(=O)O` (some centres not stated), the IC50 in assay [1] is 7 µM.
Still for that read-out and setting: to `CC(C)CCC[C@](N)(C(=O)O)C1C[C@@H]1C(=O)O` (some centres not stated) belongs 0.85 µM; to `CC(C[C@](N)(C(=O)O)C1C[C@@H]1C(=O)O)c1ccccc1` (some centres not stated), 0.2 µM; to `N[C@@](CC1CCCC1)(C(=O)O)C1C[C@@H]1C(=O)O` (some centres not stated), 1.4 µM.
On the same count and under the same terms, the value for `N[C@@](CCc1ccc2ccccc2c1)(C(=O)O)C1C[C@@H]1C(=O)O` (some centres not stated) was 2.8 µM.
Consider `NC(CC1CCCCC1)(C(=O)O)[C@H]1C[C@@H]1C(=O)O` (some centres not stated), for which the IC50 is 0.23 µM in assay [1], 1.1 µM in assay [2] and 1.4 µM in assay [3].
Taken in the same sequence, the figures for `CCC(N)(C(=O)O)[C@H]1C[C@@H]1C(=O)O` (some centres not stated) were 2.2 µM, 6.5 µM and 2.5 µM.
With `N[C@@](Cc1ccccc1)(C(=O)O)C1C[C@@H]1C(=O)O` (some centres not stated), the IC50 in assay [1], in assay [2] and in assay [3] was over 10 µM each time.
For `NC(CCc1ccccc1)(C(=O)O)[C@H]1C[C@@H]1C(=O)O` (some centres not stated), the values for the IC50 in assay [1], in assay [2] and in assay [3] were 0.32 µM, 0.85 µM and 0.65 µM, respectively.
On to `N[C@@](CC1c2ccccc2Oc2ccccc21)(C(=O)O)[C@H]1C[C@@H]1C(=O)O`, for which the IC50 in assay [1] came to 0.01 µM.
For `CC(C)CC[C@](N)(C(=O)O)C1C[C@@H]1C(=O)O` (some centres not stated), the IC50 in assay [1] turned out to be 1.1 µM. Against the preceding compound, the IC50 is about 110-fold higher.
With `N[C@@](CCC1C2CC3CC(C2)CC1C3)(C(=O)O)C1C[C@@H]1C(=O)O` (some centres not stated), the IC50 in assay [1] worked out at 0.55 µM.
For `NC(CCCc1ccccc1)(C(=O)O)[C@H]1C[C@@H]1C(=O)O` (some centres not stated), the IC50 was 0.63 µM in assay [1], 1 µM in assay [2] and 0.55 µM in assay [3].
With `N[C@@](CC1CCC1)(C(=O)O)C1C[C@@H]1C(=O)O` (some centres not stated), the IC50 was 29.5 µM in assay [1], over 10 µM in assay [2] and over 10 µM in assay [3].
For `CC(C)C[C@](N)(C(=O)O)C1C[C@@H]1C(=O)O` (some centres not stated), the IC50 turned out to be 0.7 µM in assay [1], 1.6 µM in assay [2] and 1.8 µM in assay [3].
